Results on twelve compounds are retold here after ChEMBL document CHEMBL3091321, “Design, synthesis and cytotoxicity of novel 3'-N-alkoxycarbonyl docetaxel analogs” (Bioorg Med Chem Lett, 2013).

Some results are limits rather than exact numbers.

For assay [1], the system named is A549. The experiment in a line: Cytotoxicity against human A549 cells after 48 hrs by MTT assay. The class given is functional, cell-based. The conditions noted are these: A549, 48 h. The essentials: (§1)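 Cells were exposed to drug for 48 h at seven ten-fold dilutions down to 0.1 nM. MTT in RPMI-1640 was then added for a further 4 h at 37 °C. Formazan was dissolved in DMSO and absorbance read at 570 nm after 5 min. Each run was done in triplicate. IC₅₀ is given as mean ± SD of three independent experiments.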

The subject of another assay is SK-OV-3. The experiment in a line: Cytotoxicity against human SKOV3 cells after 48 hrs by MTT assay. The class given is functional, cell-based. Particulars: SK-OV-3, 48 h. The method in brief:
as §1
On the technique in general: Tetrazolium assays rely on reduction of a dye to a coloured formazan, in cell work by metabolically active cells.

Assay [2] relates to A549. The experiment in a line: Ratio of taxol IC50 to compound IC50 for human A549 cells. The class given is functional.
For assay [3], the system named is A549. The experiment in a line: Ratio of docetaxel IC50 to compound IC50 for human A549 cells. Format: functional.

For orientation: IC50 means the concentration that inhibits the measured activity by half. On to `CCC(C)OC(=O)N[C@@H](c1ccccc1)[C@@H](O)C(=O)O[C@H]1C[C@@]2(O)[C@@H](OC(=O)c3ccccc3)[C@@H]3[C@]4(OC(C)=O)CO[C@@H]4C[C@H](O)[C@@]3(C)C(=O)[C@H](O)C(=C1C)C2(C)C` (mixture of isomers), for which the IC50 in the assay on A549 [1] amounted to 0.03 µM; in the assay with SK-OV-3 it was 0.022 µM.

For `CC(=O)O[C@@]12CO[C@@H]1C[C@H](O)[C@@]1(C)C(=O)[C@H](O)C3=C(C)[C@@H](OC(=O)[C@H](O)[C@@H](NC(=O)O[C@H](C)C(C)C)c4ccccc4)C[C@@](O)([C@@H](OC(=O)c4ccccc4)[C@H]21)C3(C)C`, the figures for the IC50 with A549 [1] and in the assay with SK-OV-3 were 0.035 µM and 0.013 µM, respectively.

As for `CC[C@@H](C)OC(=O)N[C@@H](c1ccccc1)[C@@H](O)C(=O)O[C@H]1C[C@@]2(O)[C@@H](OC(=O)c3ccccc3)[C@@H]3[C@]4(OC(C)=O)CO[C@@H]4C[C@H](O)[C@@]3(C)C(=O)[C@H](O)C(=C1C)C2(C)C`, the results for the IC50 with A549 [1] and in the assay on SK-OV-3 were 0.018 µM and 0.013 µM, respectively.

`CC(=O)O[C@@]12CO[C@@H]1C[C@H](O)[C@@]1(C)C(=O)[C@H](O)C3=C(C)[C@@H](OC(=O)[C@H](O)[C@@H](NC(=O)OC(C)(C)CF)c4ccccc4)C[C@@](O)([C@@H](OC(=O)c4ccccc4)[C@H]21)C3(C)C` had an IC50 in the assay with A549 [1] of 0.14 µM. This counts as sub-micromolar.

With `CC(=O)O[C@@]12CO[C@@H]1C[C@H](O)[C@@]1(C)C(=O)[C@H](O)C3=C(C)[C@@H](OC(=O)[C@H](O)[C@@H](NC(=O)O[C@@H](C)C(C)C)c4ccccc4)C[C@@](O)([C@@H](OC(=O)c4ccccc4)[C@H]21)C3(C)C`, the values for the IC50 with A549 [1] and with SK-OV-3 were 0.06 µM and 0.017 µM, respectively.

Consider `CCC(C)(C)OC(=O)N[C@@H](c1ccccc1)[C@@H](O)C(=O)O[C@H]1C[C@@]2(O)[C@@H](OC(=O)c3ccccc3)[C@@H]3[C@]4(OC(C)=O)CO[C@@H]4C[C@H](O)[C@@]3(C)C(=O)[C@H](O)C(=C1C)C2(C)C`, for which the IC50 with A549 [1] is 0.013 µM; in the assay on SK-OV-3, 0.0059 µM. Further, the “Ratio IC50” value in the assay with A549 [2] and with A549 [3] was above 65 throughout.

As to `CC[C@H](C)OC(=O)N[C@@H](c1ccccc1)[C@@H](O)C(=O)O[C@H]1C[C@@]2(O)[C@@H](OC(=O)c3ccccc3)[C@@H]3[C@]4(OC(C)=O)CO[C@@H]4C[C@H](O)[C@@]3(C)C(=O)[C@H](O)C(=C1C)C2(C)C`, the figures for the IC50 with A549 [1] and in the assay with SK-OV-3 were 0.04 µM and 0.027 µM, respectively.

In the case of `CC(=O)O[C@@]12CO[C@@H]1C[C@H](O)[C@@]1(C)C(=O)[C@H](O)C3=C(C)[C@@H](OC(=O)[C@H](O)[C@@H](NC(=O)OC(C)(C)C(C)C)c4ccccc4)C[C@@](O)([C@@H](OC(=O)c4ccccc4)[C@H]21)C3(C)C`, the IC50 in the assay on A549 [1] is 0.012 µM; with SK-OV-3, 0.0027 µM. The “Ratio IC50” value in the assay with A549 [2] and in the assay on A549 [3] was above 65 each time.

On to `CCCC(C)(C)OC(=O)N[C@@H](c1ccccc1)[C@@H](O)C(=O)O[C@H]1C[C@@]2(O)[C@@H](OC(=O)c3ccccc3)[C@@H]3[C@]4(OC(C)=O)CO[C@@H]4C[C@H](O)[C@@]3(C)C(=O)[C@H](O)C(=C1C)C2(C)C`, for which the IC50 in the assay with A549 [1] is 0.01 µM; in the assay on SK-OV-3, 0.0029 µM. Also, the “Ratio IC50” value in the assay on A549 [2] and in the assay with A549 [3] was above 65 throughout.

In the case of `CC(=O)O[C@@]12CO[C@@H]1C[C@H](O)[C@@]1(C)C(=O)[C@H](O)C3=C(C)[C@@H](OC(=O)[C@H](O)[C@@H](NC(=O)OC(C)C(C)C)c4ccccc4)C[C@@](O)([C@@H](OC(=O)c4ccccc4)[C@H]21)C3(C)C` (mixture of isomers), the IC50 worked out at 0.047 µM in the assay on A549 [1] and 0.016 µM with SK-OV-3.

With `CC(=O)O[C@H]1C(=O)[C@@]2(C)[C@H]([C@H](OC(=O)c3ccccc3)[C@]3(O)C[C@H](OC(=O)[C@H](O)[C@@H](NC(=O)c4ccccc4)c4ccccc4)C(C)=C1C3(C)C)[C@]1(OC(C)=O)CO[C@@H]1C[C@@H]2O` [PACLITAXEL], the IC50 with A549 [1] stood at 0.93 µM; in the assay on SK-OV-3, 0.035 µM.

For the compound `CC(=O)O[C@@]12CO[C@@H]1C[C@H](O)[C@@]1(C)C(=O)[C@H](O)C3=C(C)[C@@H](OC(=O)[C@H](O)[C@@H](NC(=O)OC(C)(C)C)c4ccccc4)C[C@@](O)([C@@H](OC(=O)c4ccccc4)[C@H]21)C3(C)C` [DOCETAXEL], the results for the IC50 in the assay with A549 [1] and in the assay with SK-OV-3 were 0.85 µM and 0.005 µM, respectively.
